Measured values: ChEMBL document CHEMBL2417392, “Synthesis and broad spectrum antiviral evaluation of bis(POM) prodrugs of novel acyclic nucleosides” (Eur J Med Chem, 2013)

How the values were obtained:
CCRF-CEM = assay: Cytotoxicity against human CEM cells; type: cell-based
Vero = assay: Cytotoxicity against african green monkey Vero cells; type: cell-based; details: chlorocebus sabaeus
PBMC = assay: Cytotoxicity against human PBMC cells; type: cell-based
Hepatitis C virus = assay: Antiviral activity against HCV infected in Huh7 cells assessed as inhibition of viral RNA replication after 5 days by RT-PCR Assay; type: functional, Hepacivirus hominis, Huh-7
Outline: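 Huh 7 Clone B cells carrying subgenomic HCV replicon RNA, seeded 3000 cells/well, compound added at 10 μM in triplicate right after seeding; 5 days at 37 °C, 5% CO2. Total RNA extracted; replicon RNA and rRNA internal control amplified by one-step multiplex real-time RT-PCR. Activity as ΔCt versus no-drug control (ΔCt 3.3 = 1-log reduction); ΔCt converted to fraction of starting material for % inhibition.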

[1] = tested on: Human immunodeficiency virus; assay: Antiviral activity against HIV infected in human CEM cells assessed as inhibition of HIV-induced CEM giant cell formation after 4 days by microscopy; details: Human immunodeficiency virus 1, CCRF-CEM, 96 h
HEL = assay: Cytotoxicity against human HEL cells after 3 days by Coulter counting method; type: cell-based; details: 72 h
Human betaherpesvirus 5 = assay: Antiviral activity against human Cytomegalovirus AD169 infected in HEL cells assessed as inhibition of virus-induced cytopathicity after; type: functional, organism-based; details: Human betaherpesvirus 5, AD169, HEL

SMILES | CC50 (CCRF-CEM) [µM] | CC50 (Vero) [µM] | CC50 (PBMC) [µM] | inhibition (INH) (Hepatitis C virus) [%] | EC50 [1] [µM] | EC90 [1] [µM] | CC50 (HEL) [µM] | EC50 (Human betaherpesvirus 5) [µM]
CC(C)(C)C(=O)OCOP(=O)(C/C=C/Cn1ccnc(C(N)=O)c1=O)OCOC(=O)C(C)(C)C | > 100 | > 100 | > 100 | 60 | > 100 | > 100 |  | 
CC(C)(C)C(=O)OCOP(=O)(C/C=C/Cn1cnc(C(N)=O)n1)OCOC(=O)C(C)(C)C | 41.8 | 86.8 | 58.3 | 73.9 | > 100 | > 100 |  | 
COc1cc(OC)cc(-c2cn(C/C=C/CP(=O)(OCOC(=O)C(C)(C)C)OCOC(=O)C(C)(C)C)nn2)c1 | 68.2 | 86.8 | > 100 | 20.8 | > 100 | > 100 |  | 
COC(=O)c1nccn(C/C=C/CP(=O)(OCOC(=O)C(C)(C)C)OCOC(=O)C(C)(C)C)c1=O | > 100 | > 100 | > 100 | 76.9 | > 100 | > 100 |  | 
CCCCCCCCc1cn(C/C=C/CP(=O)(OCOC(=O)C(C)(C)C)OCOC(=O)C(C)(C)C)nn1 | 16.8 | 10.3 | 19.8 | 88.7 | > 100 | > 100 |  | 
CCCCCCc1ccc(-c2cn(C/C=C/CP(=O)(OCOC(=O)C(C)(C)C)OCOC(=O)C(C)(C)C)nn2)cc1 | 16.1 | 10.4 | 5.9 | 95 | 43.9 | > 100 |  | 
CC(C)(C)C(=O)OCOP(=O)(C/C=C/Cn1cc(-c2cccs2)nn1)OCOC(=O)C(C)(C)C | 31.6 | 17.1 | 32.9 | 0.2 | 62.3 | > 100 |  | 
CCCc1ccc(-c2cn(C/C=C/CP(=O)(OCOC(=O)C(C)(C)C)OCOC(=O)C(C)(C)C)nn2)cc1 | 55.3 | 41 | 35.9 | 95.6 | 31.6 | > 100 |  | 
Nc1ccn(C[C@@H](CO)OCP(=O)(O)O)c(=O)n1 [CIDOFOVIR] |  |  |  |  |  |  | > 350 | 
CC(C)(C)C(=O)OCOP(=O)(C/C=C/Cn1ccc(N)nc1=O)OCOC(=O)C(C)(C)C | > 100 | > 100 | > 100 | 80.4 | 70.4 | > 100 |  | 
CC(C)(C)C(=O)OCOP(=O)(C/C=C/Cn1cc(-c2ccc(OC(F)(F)F)cc2)nn1)OCOC(=O)C(C)(C)C | 37.6 | 12.7 | 19.6 | 60.6 | 55.2 | > 100 |  | 
Nc1nc(O)c2ncn(COC(CO)CO)c2n1 [GANCICLOVIR] |  |  |  |  |  |  | > 350 | 
CC(C)(C)C(=O)OCOP(=O)(C/C=C/Cn1cc(F)c(N)nc1=O)OCOC(=O)C(C)(C)C |  |  |  | 73.6 |  |  |  | 
CC(C)(C)C(=O)OCOP(=O)(C/C=C/Cn1cc(-c2ccc(F)cc2)nn1)OCOC(=O)C(C)(C)C | 31.6 | 47 | 61.9 | 84.3 | > 100 | > 100 |  | 
CC(C)(C)C(=O)OCOP(=O)(C/C=C/Cn1ccnn1)OCOC(=O)C(C)(C)C | 81.8 | 87.9 | 93.1 | 85.9 | > 100 | > 100 |  | 
CC(C)(C)C(=O)OCOP(=O)(C/C=C/Cn1cc(C(=O)O)nn1)OCOC(=O)C(C)(C)C | > 100 | > 100 | > 100 | 53.8 | > 100 | > 100 |  | 
CC(C)(C)C(=O)OCOP(=O)(C/C=C/Cn1cc(CO)nn1)OCOC(=O)C(C)(C)C | 57.4 | 87.1 | 73.2 | 78.1 | > 100 | > 100 | 100 | 9.9
CC(C)(C)C(=O)OCOP(=O)(C/C=C/Cn1cc(-c2ccccc2)nn1)OCOC(=O)C(C)(C)C | 31.6 | 15.6 | 16 | 83.1 | 35.8 | > 100 |  | 
CC(C)(C)C(=O)OCOP(=O)(C/C=C/Cn1cc(C(N)=O)nn1)OCOC(=O)C(C)(C)C | 52.9 | 80.6 | 62.4 | 86.5 | 70.5 | > 100 |  | 
